Source: PubChem BioAssay
STAT1 inh: inhibitors of IFN-gamma induced STAT1 signaling; NIH 3T3 STAT1-luciferase reporter, luminescence; inhibition, % at 5.5 µM; actives 0.35% (n = 200,000);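 active = inhibition above a set limit, the mean inhibition across all tested compounds plus 3 SD, cut at about 34% in these data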;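 note: 0% = IFN-gamma with DMSO and 100% = IFN-gamma with 300 µM nifuroxazide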
APP 5'UTR act: APP 5'UTR luciferase reporter activation | actives 1% (n = 190,000) | activation, % at 2 µM | AID 1276 | SH-SY5Y APP 5'UTR luciferase reporter, luminescence; zero percent = DMSO vehicle wells;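 active = activation above a set limit, based on mean plus 3 SD of controls, cut at about 140% in these data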
STAT3 act: increases IL-6 driven STAT3 reporter signal; U3A cells, IL-6 STAT3-luciferase reporter, luminescence; 100% = signal with IL-6 EC80 alone; activation (% of control), % at 5.6 µM; actives 0.91% (n = 190,000);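 active = activation above the screen-wide mean of compound activation plus 3 SD, cut at about 130% in these data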;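 note: 0% = background luminescence of wells with medium and substrate only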
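Detection: reporter luminescence signal / Assay system: STAT1-lacking human U3A cells, STAT3 luciferase reporter / Incubation: compound pre-incubation 1 h before IL-6, then 6 h stimulation at 37 °C / Control set: IL-6-only high control / Read-out: % activation relative to IL-6 control / Probe or stimulus: Interleukin-6, 33 ng/mL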
STAT3 blocker: inhibitors of IL-6 induced STAT3 signaling; U3A cells, IL-6 STAT3-luciferase reporter, luminescence; host cell line lacks STAT1; inhibition, % at 5.5 µM; actives 0.89% (n = 190,000);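 active = inhibition above the mean inhibition across all screened compounds plus 3 SD, cut at about 44% in these data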;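 note: 0% = DMSO only wells and 100% = 100 µM nifuroxazide control wells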
NF-kB neuron act: NF-kB expression increase, human neuronal cells | NF-kB reporter expression; hits give high values | fold change at 12.5 µM | actives 1.6% (n = 190,000) | AID 1239; in the data active = fold change above about 3.3
STAT1 act: STAT1 signaling activation; actives 2.6% (n = 200,000); activation (% of control), % at 5.5 µM; NIH 3T3 STAT1-luciferase reporter, IFN-gamma, luminescence; 100% = IFN-gamma alone, no compound; AID 932;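 active = activation above the screen-wide mean activation plus 3 SD, cut at about 130% in these data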;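 note: raw ratio to IFN-gamma control signal so 100% means no change and 0% no light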
* marks the source's active call; other numbers are inactive results; nt = no result given. Most compounds without a hit are left out; they make up all but 4.9% or so of the library.

SMILES	STAT1 inh	APP 5'UTR act	STAT3 act	STAT3 blocker	NF-kB neuron act	STAT1 act
CCOC(=O)c1[nH]c(C)c(C(=O)OCCOc2cccc(C)c2)c1C	-8	-1	98	-2	1.1	107
CCOC(=O)c1sc(NC(=O)c2ccc3ncsc3c2)nc1C	-50	83	74	32	2	148*
O=C(NCCN1C(=O)C2C3C=CC(C3)C2C1=O)Nc1cccnc1 (centres undefined)	1	-3	101	8	0.97	99
CC(=O)c1cc(N2CCOCC2)ccc1[N+](=O)[O-]	-7	10	101	3	5.6*	104
COc1ccccc1C(=O)Nc1nnc(-c2ccco2)s1	-41	145*	101	4	3.2	138*
Clc1ccc(-c2nnc(-c3ccco3)o2)cc1	-48	91	86	19	2.3	144*
Cc1ccc(C(=O)NCC(=O)OCC(=O)Nc2ccccc2[N+](=O)[O-])cc1	-7	-2	107	-11	1.2	109
O=C(C1=C[C@H](C2CC2)C[C@H](OCCCCO)O1)N1CCOCC1	4	7	nt	nt	1.2	98
Cc1ccc(C(=O)N(CC#N)CC#N)cc1C	1	17	97	4	1.1	100
O=c1c2oc3ccccc3c2ncn1Cc1ccccc1F	-11	4	107	0	3.5*	110
O=C(CSc1nc2ccccc2c(=O)[nH]1)c1ccc(O)c(O)c1	4	-7	99	8	1.1	97
Clc1ccc2nc(CSc3nnc4ccccn34)cn2c1	-45	107	105	-2	3.1	141*
O=C(CSCc1ccccc1F)NCc1ccccc1	-33	12	106	-2	1.9	133*
Cc1cccnc1NC(=S)NC(=O)c1cccs1	-82	198*	154*	-50	5*	174*
COc1ccc(N/C=C(\C#N)c2nc3ccccc3n2C)c(OC)c1	14	0	80	30	0.42	88
Cc1cccc(C(C)C)c1NC(=O)c1ccc(CN(c2ccccc2)S(=O)(=O)c2ccccc2)cc1	-1	-3	101	-6	0.96	101
COC(=O)c1ccccc1OCCCOc1ccc(C=O)cc1OC	-38	91	130	-38	1.2	134*
Cc1ccc(C(=O)Nc2ccc3c(c2)CCC3)o1	-38	119	96	9	7.8*	137*
COc1ccc(NC(=O)Nc2ccc(F)c(Cl)c2)cc1	-13	106	95	11	2.6	112
Cc1ccc(Cl)cc1NC(=S)NCc1cccn1C	6	-4	95	4	0.89	95
O=C(Nc1cccc(S(=O)(=O)Nc2ccc(Cl)cc2)c1)c1cc2c(s1)CCCC2	5	0	105	-11	0.71	96
O=C(NCc1ccccc1)c1cccc(COc2ccccc2Cl)c1	-9	112	115	-11	1.8	108
COC(=O)CCn1nnc(-c2ccc(C(C)C)cc2)n1	48*	-77	34	84*	0.37	57
CSc1ccc(Cl)c(C(=O)NC2CCCC2)c1	-2	6	102	1	1.1	102
Cc1ccc(/C=N/Nc2cccc(C(=O)O)c2)s1	22	38	116	-16	14*	81
SMILES	STAT1 inh	APP 5'UTR act	STAT3 act	STAT3 blocker	NF-kB neuron act	STAT1 act
c1ccc(CN=C2NN=C(c3cc4ccccc4o3)CS2)cc1	-12	18	102	2	1.4	111
Cc1cc(-c2ccc(Br)cc2)n[nH]1	-40	25	83	27	1.5	137*
NNC(=O)c1cccc(COc2cccc(Br)c2)c1	-12	43	97	5	1.8	111
CC(C)C(Nc1ncnc2c1oc1ccccc12)C(=O)O (centres undefined)	8	17	124	-22	nt	91
Cc1sc(NC(=O)c2cccs2)nc1-c1ccccc1	-17	40	84	22	1.7	116
Cc1ccc(SCC(=O)Nc2cccc(-c3nnc(-c4ccco4)o3)c2)cc1	-38	56	100	5	1.6	134*
O=C(NCCc1ccccc1)Nc1ccc2c(c1)OCO2	-48	115	112	-10	4.3*	140*
O=C(Oc1cccc(NC(=O)c2ccco2)c1)c1ccc(Br)c(S(=O)(=O)N2CCCCC2)c1	-1	-8	100	2	1.4	100
Clc1ccc(-c2nc3nc4ccccc4nc3n2Cc2ccco2)cc1	-30	51	100	4	3.7*	127
Nc1nnc(CC(=O)N/N=C/c2cccc(OCCOc3ccccc3)c2)s1	-31	90	111	-8	1.5	129*
O=C(Nc1ccc(C(=O)N2CCCC2)cc1)c1ccccc1F	-12	22	101	3	1.6	111
Cc1ccc(C(=O)n2c(N)nc3ccccc32)cc1	89*	35	12	103*	2.7	17
O=c1oc2cc(Cl)ccc2n1CSc1nc2ccccc2s1	-21	0	123	-20	8.6*	119
NC(N)=Nc1nc2cc([N+](=O)[O-])ccc2o1	-10	10	96	10	1.3	107
CCN(CC)c1ccc(/C=N/Nc2nc3ccccc3[nH]2)cc1	-81	-12	125	-26	0.26	172*
Clc1ccc(OCCSc2ncccn2)cc1	-34	102	103	-7	3.2	131*
COc1ccc(C(=O)NCCNc2ccccc2[N+](=O)[O-])cc1	-54	163*	96	12	1.1	148*
Cc1ccc2[nH]c(=O)c(CNS(=O)(=O)c3ccccc3)c(-c3ccccc3)c2c1	2	-3	104	-6	1.5	98
N#Cc1c(NC(=O)/C=C/c2ccco2)sc2c1CCCC2	-81	-93	154*	-67	0.89	174*
Cc1cc(C)c2c(N)c(S(=O)c3ccc(C(C)(C)C)cc3)sc2n1 (centres undefined)	9	7	100	9	1	93
COc1ccccc1C(=O)OCC(=O)Nc1ccc(Cl)cn1	-8	-7	104	-4	1.1	108
CCNc1ccc(S(=O)(=O)N(C)C)cc1NCC(=O)Nc1ccc(F)c(Cl)c1	11	3	105	-9	0.87	90
